This is a sample that favours compounds with a hit; in the whole collection about 2.9% have one here.
Insulin prom up = MIN6 insulin promoter up-regulation. MIN6 insulin promoter-GFP reporter, high-content imaging; stronger effect = higher value. z-score at 5 µM. 190,000 tested, 0.3% active;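 active = z-score above 3 at 5 µM with at least 500 cells counted in the well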
Autophagy mod = autophagy modulation, high-content screen; calls only at 10 µM (by protocol); MEF GFP-LC3 puncta imaging; test concentration mostly 10 µM; 190,000 tested, 0.98% active;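 active = percentage of spot-positive cells more than 3 SD above its plate mean, without a fluorescence outlier flag or 80% toxicity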;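 also: spot-positive cell cutoff set from DMSO-treated cells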
b-catenin transl = modulators of beta-catenin nuclear translocation; 190,000 tested, 0.3% active; nuclear translocation activity, % at 5 µM; HeLa beta-catenin nuclear translocation, immunofluorescence imaging;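 active = nuclear translocation activity above 50% at 5 µM, with a well cell count of 50 or more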;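 also: per-cell ratio of nuclear to cytoplasmic median beta-catenin stain intensity; plate controls were DMSO negative control for no effect and GSK-3 inhibitor IX positive control for full effect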
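System: Human HeLa cells, endogenous beta-catenin | Compound dosing: 5 µM primary, 0.02–20 µM confirmation | Timing: 24 h compound exposure at 37°C, 5% CO2 | Measured by: Fluorescence imaging of beta-catenin antibody stain plus DAPI | Read-out basis: % activation of per-cell nuclear versus cytoplasmic median beta-catenin signal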
Wee1 stabilizer = inhibitors of human Wee1 degradation; P30291; HeLa Luc-Wee1K328M stability, luciferase luminescence; 100% = proteasome inhibitor MG132 effect; reporter increase, % at 5 µM; 220,000 tested, 1.2% active; AID 1321;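 active = activation above the mean of all tested compounds plus 3 SD, set per screening run, cut at about 8.8% in these data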;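 also: cells exposed to compound for 20 h before luminescence read; 0% = DMSO alone and 100% = MG132 at 30 µM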
Target sequence (P30291 whole entry K328M): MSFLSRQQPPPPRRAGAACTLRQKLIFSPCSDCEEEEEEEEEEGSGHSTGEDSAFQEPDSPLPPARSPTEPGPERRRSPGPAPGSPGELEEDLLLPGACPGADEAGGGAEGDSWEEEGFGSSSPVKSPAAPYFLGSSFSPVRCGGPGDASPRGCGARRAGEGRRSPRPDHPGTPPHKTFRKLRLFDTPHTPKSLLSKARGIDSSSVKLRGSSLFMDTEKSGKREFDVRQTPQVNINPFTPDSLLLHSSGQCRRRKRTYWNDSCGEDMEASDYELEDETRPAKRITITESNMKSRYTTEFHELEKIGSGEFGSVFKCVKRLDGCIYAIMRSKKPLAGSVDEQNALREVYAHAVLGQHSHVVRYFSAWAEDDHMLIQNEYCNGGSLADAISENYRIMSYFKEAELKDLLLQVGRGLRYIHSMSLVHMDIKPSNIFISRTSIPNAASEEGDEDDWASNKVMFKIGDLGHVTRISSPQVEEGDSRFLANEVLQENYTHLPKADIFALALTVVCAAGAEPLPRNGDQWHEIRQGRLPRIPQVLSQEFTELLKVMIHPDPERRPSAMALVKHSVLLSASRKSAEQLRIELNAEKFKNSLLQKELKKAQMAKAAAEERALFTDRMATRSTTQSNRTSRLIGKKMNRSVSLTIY
MT stabilizer = microtubule stabilizers in HeLa cells. HeLa tubulin immunostaining HCS, 24 h; share of cells brighter than vehicle mean+2SD. 200,000 tested, 0.83% active. % tubulin-high responders, % at 10 µM;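 active = plate Z-score above 3 for both tubulin-high and condensed-nucleus cell shares, with cell loss under 80%, at 10 µM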;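 also: anti alpha tubulin signal scored within the nucleus-defined area of each cell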
* hit, by the source's call; i = inactive; ? = inconclusive; . = no result given; + = active, no number.

SMILES	Insulin prom up	Autophagy mod	b-catenin transl	Wee1 stabilizer	MT stabilizer
O=C(O)c1ccccc1C(=O)N1CCN(c2cccc(Cl)c2)CC1	.	i	-1	0	4
COc1ccccc1NS(=O)(=O)c1cccc(-n2c(O)c(C=Nc3ccccc3C(=O)O)c3ccccc3c2=O)c1	-0.01	.	-2	2	.
Cc1ccccc1OCCNc1cc(N2CC(C)NC(C)C2)ccc1[N+](=O)[O-] (stereo not given)	-1.1	+	1	-3	14
Cc1nc(NC(=O)C(C)Oc2cccc(Cl)c2)sc1C(=O)N(C)C (stereo not given)	-0.07	i	0	-1	6
CCNC(=S)Nn1cnc2ccccc21	0.08	.	0	-1	.
Cc1csc(NC(=O)CN(C)S(=O)(=O)c2cccc3cccnc23)n1	3*	i	.	-2	7
COCCNC(=O)Cn1cc(C(=S)N2CCOCC2)c2ccccc21	0.38	i	0	9.8*	3
Cc1cc(C)cc(Nc2c3c(nc4ncnn24)CCC3)c1	0.11	i	0	8	12*
CCc1ccc(/C(C)=N\Nc2ccc([N+](=O)[O-])cc2)cc1	1.9	+	1	7	2
c1ccc(-c2csc(NC3=NCCCCC3)n2)cc1	0.48	i	0	-1	5
Cc1cc(-c2cccs2)c2c(N)c(C(=O)c3ccc4c(c3)OCO4)sc2n1	4.7*	+	-1	-1	3
O=C(COc1ccc(CO)cc1)Nc1ccc(F)cc1	0.06	i	.	3	3
Cc1ccc(-n2nc3ccc(NC(=S)NC(=O)/C=C/c4ccco4)cc3n2)cc1	0.25	i	2	1	2
CCOc1cc(N2CCOCC2)c(OCC)cc1NS(=O)(=O)c1ccc(Cl)s1	0.12	.	10	-1	40*
CCOC(=O)COc1nc(-c2ccco2)cc(-c2ccco2)c1C#N	0.77	.	1	-2	.
COc1ccc(C2Nc3ccccc3C(=O)N2C2CCCCC2)cc1 (stereo not given)	-0.13	i	-7	-1	3
O=C1c2ccccc2-c2nc3ncnn3c(-c3ccccc3)c21	.	i	.	-3	2
Cn1c(=O)[nH]c(=O)c2cc(C(=O)c3cc(F)ccc3O)cnc21	1.9	i	-1	10*	2
O=C(Nc1ccccc1)N1CCC(c2nc(-c3ccc(S(=O)(=O)N4CCOCC4)cc3)no2)CC1	-0.73	i	-2	1	26*
COc1cc2c(C(=O)N3CCN(c4ccccc4)CC3)c(C)oc2cc1Br	-0.09	i	-2	0	26*
O=C(Cn1cc(SCc2cccc(Cl)c2)c2ccccc21)N1CCOCC1	0.6	i	-1	11*	4
N#CC1=C(N)SC(N)=C(C#N)C1c1ccc(C(F)(F)F)cc1	0.08	i	-1	-1	3
COc1ccc(C(=O)N/C(=C/c2cccs2)c2nc3ccccc3[nH]2)cc1OC	.	i	-2	-4	2
CN1C(=O)CC(N2CCN(Cc3ccc(Cl)cc3)CC2)C1=O (stereo not given)	3.9*	i	-6	1	2
Cc1ccc(C(=O)CSc2nnc(-c3cccs3)n2C)o1	-0.87	i	.	2	5
SMILES	Insulin prom up	Autophagy mod	b-catenin transl	Wee1 stabilizer	MT stabilizer
O=C(OCCN1C(=O)c2ccccc2C1=O)c1cc(S(=O)(=O)N2CCOCC2)ccc1Cl	0.57	i	-4	-1	7
Cn1c(SCC(=O)N(C2CCCCC2)C2CCCCC2)nnc1-c1cccs1	-0.22	i	.	-1	28*
CCCCCc1ccc(OCCCC[n+]2ccccc2)c(CCCCC)c1	?	i	9	0	28*
Cn1cc(Br)c(C(=O)NNC(=O)Nc2ccccc2C(F)(F)F)n1	0.27	i	0	0	6
CCOc1ccc(N(CCCCO)C(=S)NC(=O)c2ccc(C)c(Br)c2)cc1	-2.1	i	-5	3	2
CCOc1cc(Br)ccc1S(=O)(=O)NCc1ccccc1	-0.23	i	2	-2	3
O=C(CCc1ccc(S(=O)(=O)NCc2ccccc2)cc1)NCC1CCCO1 (stereo not given)	0.12	i	0	1	4
O=C(Nc1ccc(N2CCOCC2)c(Cl)c1)c1ccc(Br)o1	0.76	i	0	11*	2
Clc1ccccc1/C=N/NC1=Nc2cccc3cccc1c23	0.79	+	-2	4	18
CCc1nn(-c2cc(Cl)ccc2OC)c2c1C(=O)CCC2	0.25	i	11	-2	27*
CCCc1cc2c(cc1NC(=O)c1ccco1)OCO2	0.55	i	-6	0	3
COc1cccc(C2C([N+](=O)[O-])=C(N)Oc3cc(C)oc(=O)c32)c1 (stereo not given)	-0.64	.	0	3	.
Cc1cc(=O)[nH]c(/N=C(\N)Nc2ccc(SC(F)F)cc2)n1	-0.59	i	-2	-1	3
Cc1occc1C(=O)N/N=C/C1=C(N2CCOCC2)C(=C\c2ccc(Cl)cc2Cl)/CC1	-0.15	+	.	3	6
Cc1ccc(Cl)cc1N1CCN(C(=O)Cc2csc(Nc3nc(=S)[nH]c4ccccc34)n2)CC1	0.03	i	-1	0	9.5*
COC(=O)c1ccc2c(=O)n(CCN3CCOCC3)c(SCC(=O)NCc3ccccc3)nc2c1	.	i	0	-2	1
COc1cc(/C=C(/C(=O)c2cccs2)c2nc3ccccc3[nH]2)cc(OC)c1O	.	+	.	-1	6
COc1ccccc1-c1nnc2sc(-c3ccc(N(C)C)cc3)nn12	-1.3	i	74*	1	8
Cc1cc(C(=O)NNc2ccc(C(C)C)cc2)n(C(C)(C)C)n1	.	.	-1	-3	.
CNC(=S)N/N=C1\C(=O)c2cccc3cccc1c23	1.1	+	1	1	4
COc1cccc(CN2CCN(Cc3nc4c(s3)CCCC4)CC2CCO)c1 (stereo not given)	.	i	1	10*	4
CC(C)CC(NC(N)=O)C(=O)NCCc1ccc(Cl)cc1Cl (stereo not given)	-0.11	i	-1	0	1
O=C(Nc1ccc(F)c([N+](=O)[O-])c1)c1ccc2c(c1)C(=O)OC2=O	0.24	.	-2	4	.
CC1COC(=O)C(NNc2ccc(Cl)c(Cl)c2)=N1 (stereo not given)	-0.43	i	-3	0	3
CNc1ccc(Br)cc(C(=O)/C=C/c2cccc(Cl)c2Cl)c1=O	0.1	i	1	-1	9.9*
COC(=O)Nc1ccc(S(=O)(=O)N2CCCC(C(=O)N3CCCCCC3)C2)cc1 (stereo not given)	-0.62	+	0	-1	4
CCN(CC)S(=O)(=O)c1ccc(OC)c(NC(=O)C(Cc2ccccc2)N2C(=O)c3ccccc3C2=O)c1 (stereo not given)	-0.25	i	-1	-3	5
Cc1ccccc1/C=N/Nc1nc2ccccc2c(=O)n1O	-0.33	.	-1	2	.

From PubChem
